Measured values as given in ChEMBL document CHEMBL4689842, “EUbOPEN Chemogenomics Library wave 1” (2021).

Test system: U2OS
Test: Multiplex assay against U2OS
Format: toxicity, cell-based
Conditions: human
How it was run: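 Live cells were stained at seeding with Hoechst33342, BioTracker Green Microtubule Cytoskeleton Dye, MitoTracker Red and Annexin V Alexa Fluor 680. Following compound addition, they were imaged on a CQ1 microscope at 37°C and 5% CO2 and gated by CellPathfinder machine learning into Hoechst high-intensity objects or normal cells, with normal cells split into healthy, pyknosed or fragmented nuclei and pyknosed cells into mitotic or apoptotic. Tubulin, mitochondrial-mass and membrane-permeability phenotypes are per cents of healthy-nucleus cells.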

[1] = 12 h, 1 µM, compound concentration 1 uM, replicate 1
[2] = 12 h, 1 µM, compound concentration 1 uM, replicate 2
[3] = 12 h, 10 µM, compound concentration 10 uM, replicate 1
[4] = 12 h, 10 µM, compound concentration 10 uM, replicate 2
[5] = 24 h, 1 µM, compound concentration 1 uM, replicate 1
[6] = 24 h, 1 µM, compound concentration 1 uM, replicate 2
[7] = 24 h, 10 µM, compound concentration 10 uM, replicate 1
[8] = 24 h, 10 µM, compound concentration 10 uM, replicate 2
[9] = 48 h, 1 µM, compound concentration 1 uM, replicate 1
[10] = 48 h, 1 µM, compound concentration 1 uM, replicate 2
[11] = 48 h, 10 µM, compound concentration 10 uM, replicate 1
[12] = 48 h, 10 µM, compound concentration 10 uM, replicate 2

## COc1ccc(-c2ccc3ncc4c(c3c2)n(-c2ccc(N3CCNCC3)c(C(F)(F)F)c2)c(=O)n4C)cn1.O=C(O)/C=C\C(=O)O [BGT-226]
[1]
  Population Apoptotic (%): 86%
  Population Fragmented Nuclei (%): 50%
  Population Healthy Nuclei (%): 10%
  Population Hoechst High Intensity Objects (%): 14%
  Population Membrane Permeable-Phenotype (%): 58%
  Population Mitotic Cells (%): 13%
  Population Normal (%): 85%
  Population Pyknosed Nuclei (%): 38%
  Total Cell Count: 182
[2]
  Population Apoptotic (%): 81%
  Population Fragmented Nuclei (%): 24%
  Population Healthy Nuclei (%): 45%
  Population Hoechst High Intensity Objects (%): 17%
  Population Membrane Permeable-Phenotype (%): 70%
  Population Mitochondria Different-Phenotype (%): 94%
  Population Mitotic Cells (%): 18%
  Population Normal (%): 82%
  Population Pyknosed Nuclei (%): 29%
  Population Tubulin-Different-Phenotype (%): 94%
  Total Cell Count: 45
[3]
  Population Apoptotic (%): 97%
  Population Fragmented Nuclei (%): 33%
  Population Healthy Nuclei (%): 1%
  Population Hoechst High Intensity Objects (%): 13%
  Population Membrane Permeable-Phenotype (%): 50%
  Population Mitochondria Different-Phenotype (%): 50%
  Population Mitotic Cells (%): 2%
  Population Normal (%): 86%
  Population Pyknosed Nuclei (%): 65%
  Population Tubulin-Different-Phenotype (%): 50%
  Total Cell Count: 258
[4]
  Population Apoptotic (%): 100%
  Population Fragmented Nuclei (%): 70%
  Population Healthy Nuclei (%): 9%
  Population Hoechst High Intensity Objects (%): 62%
  Population Membrane Permeable-Phenotype (%): 24%
  Population Mitochondria Different-Phenotype (%): 32%
  Population Mitotic Cells (%): 0%
  Population Normal (%): 37%
  Population Pyknosed Nuclei (%): 19%
  Population Tubulin-Different-Phenotype (%): 24%
  Total Cell Count: 675
[5]
  Population Apoptotic (%): 98%
  Population Fragmented Nuclei (%): 47%
  Population Healthy Nuclei (%): 5%
  Population Hoechst High Intensity Objects (%): 14%
  Population Membrane Permeable-Phenotype (%): 75%
  Population Mitochondria Different-Phenotype (%): 87%
  Population Mitotic Cells (%): 1%
  Population Normal (%): 85%
  Population Pyknosed Nuclei (%): 47%
  Population Tubulin-Different-Phenotype (%): 75%
  Total Cell Count: 181
[6]
  Population Apoptotic (%): 83%
  Population Fragmented Nuclei (%): 20%
  Population Healthy Nuclei (%): 40%
  Population Hoechst High Intensity Objects (%): 30%
  Population Membrane Permeable-Phenotype (%): 66%
  Population Mitochondria Different-Phenotype (%): 91%
  Population Mitotic Cells (%): 16%
  Population Normal (%): 69%
  Population Pyknosed Nuclei (%): 40%
  Population Tubulin-Different-Phenotype (%): 91%
  Total Cell Count: 43
[7]
  Population Apoptotic (%): 97%
  Population Fragmented Nuclei (%): 39%
  Population Healthy Nuclei (%): 0%
  Population Hoechst High Intensity Objects (%): 15%
  Population Membrane Permeable-Phenotype (%): 100%
  Population Mitochondria Different-Phenotype (%): 100%
  Population Mitotic Cells (%): 2%
  Population Normal (%): 84%
  Population Pyknosed Nuclei (%): 59%
  Population Tubulin-Different-Phenotype (%): 100%
  Total Cell Count: 269
[8]
  Population Apoptotic (%): 100%
  Population Fragmented Nuclei (%): 79%
  Population Healthy Nuclei (%): 10%
  Population Hoechst High Intensity Objects (%): 64%
  Population Membrane Permeable-Phenotype (%): 69%
  Population Mitochondria Different-Phenotype (%): 60%
  Population Mitotic Cells (%): 0%
  Population Normal (%): 35%
  Population Pyknosed Nuclei (%): 9%
  Population Tubulin-Different-Phenotype (%): 60%
  Total Cell Count: 614
[9]
  Population Fragmented Nuclei (%): 45%
  Population Healthy Nuclei (%): 3%
  Population Hoechst High Intensity Objects (%): 22%
  Population Membrane Permeable-Phenotype (%): 80%
  Population Mitochondria Different-Phenotype (%): 80%
  Population Normal (%): 77%
  Population Pyknosed Nuclei (%): 50%
  Population Tubulin-Different-Phenotype (%): 80%
  Total Cell Count: 185
[10]
  Population Apoptotic (%): 100%
  Population Fragmented Nuclei (%): 25%
  Population Healthy Nuclei (%): 35%
  Population Hoechst High Intensity Objects (%): 34%
  Population Membrane Permeable-Phenotype (%): 90%
  Population Mitochondria Different-Phenotype (%): 90%
  Population Mitotic Cells (%): 0%
  Population Normal (%): 65%
  Population Pyknosed Nuclei (%): 39%
  Population Tubulin-Different-Phenotype (%): 90%
  Total Cell Count: 43
[11]
  Population Apoptotic (%): 97%
  Population Fragmented Nuclei (%): 40%
  Population Healthy Nuclei (%): 3%
  Population Hoechst High Intensity Objects (%): 18%
  Population Membrane Permeable-Phenotype (%): 71%
  Population Mitochondria Different-Phenotype (%): 85%
  Population Mitotic Cells (%): 2%
  Population Normal (%): 81%
  Population Pyknosed Nuclei (%): 55%
  Population Tubulin-Different-Phenotype (%): 85%
  Total Cell Count: 260
[12]
  Population Apoptotic (%): 100%
  Population Fragmented Nuclei (%): 85%
  Population Healthy Nuclei (%): 12%
  Population Hoechst High Intensity Objects (%): 67%
  Population Membrane Permeable-Phenotype (%): 81%
  Population Mitochondria Different-Phenotype (%): 72%
  Population Mitotic Cells (%): 0%
  Population Normal (%): 32%
  Population Pyknosed Nuclei (%): 1%
  Population Tubulin-Different-Phenotype (%): 72%
  Total Cell Count: 534
